ChEMBL document CHEMBL1141143, “Novel 17beta-substituted conformationally constrained neurosteroids that modulate GABA A receptors” (J Med Chem, 2005)

target: GABA-A receptor; anion channel (Rattus norvegicus) (UniProt O09028+P15431+P18506+P18508+P19969+P20236+P23574+P23576+P28471+P28473+P30191+P62813+P63079+P63138+Q91ZM7+Q9ES14); test: Displacement of [3H]EBOB from GABA-A receptors of rat cerebellum; type: tissue-based
Outline: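 Rat cerebellar synaptosomal membranes: homogenized in 0.32 M sucrose, differentially centrifuged, water-lysed, Tris HCl (pH 7.4) washed, frozen; thawed membranes spun in 50 mM Tris HCl with 0.2 M NaCl. Incubated 2 h at 25 °C with 1 nM [3H]EBOB; nonspecific binding with 50 µM picrotoxin. Duplicates filtered on GF/B. Specific binding ratio with/without steroid fitted by nonlinear regression; mean ± SEM.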

| Structure (SMILES) | Ks [nM] |
| --- | --- |
| C#CC(=O)[C@H]1CC[C@H]2[C@@H]3CC[C@H]4C[C@H](O)CC[C@]4(C)[C@H]3CC[C@]12C | 844 |
| C#C[C@H](O)[C@H]1CC[C@H]2[C@@H]3CC[C@H]4C[C@H](O)CC[C@]4(C)[C@H]3CC[C@]12C | 494 |
| CC(O)C#C[C@H]1CC[C@H]2[C@@H]3CC[C@H]4C[C@H](O)CC[C@]4(C)[C@H]3CC[C@]12C (stereo partly drawn) | 946 |
| C#C[C@@H](O)[C@H]1CC[C@H]2[C@@H]3CC[C@H]4C[C@H](O)CC[C@]4(C)[C@H]3CC[C@]12C | 145 |
| CC(=O)[C@H]1CC[C@H]2[C@@H]3CC[C@H]4C[C@H](O)CC[C@]4(C)[C@H]3CC[C@]12C | 198 |
| C=C=C[C@@H](O)[C@H]1CC[C@H]2[C@@H]3CC[C@H]4C[C@H](O)CC[C@]4(C)[C@H]3CC[C@]12C | 2.8 |
| C=C=C[C@H](O)[C@H]1CC[C@H]2[C@@H]3CC[C@H]4C[C@H](O)CC[C@]4(C)[C@H]3CC[C@]12C | 810 |
| C[C@]12CC[C@@H](O)C[C@@H]1CC[C@@H]1[C@@H]2CC[C@]2(C)[C@@H](C#CBr)CC[C@@H]12 | 350 |
| C#C[C@@H](OC)[C@H]1CC[C@H]2[C@@H]3CC[C@H]4C[C@H](O)CC[C@]4(C)[C@H]3CC[C@]12C | 802 |
| COc1ccc(C#C[C@@H](O)[C@H]2CC[C@H]3[C@@H]4CC[C@H]5C[C@H](O)CC[C@]5(C)[C@H]4CC[C@]23C)cc1 | 870 |
| COc1ccc(C#C[C@H](O)[C@H]2CC[C@H]3[C@@H]4CC[C@H]5C[C@H](O)CC[C@]5(C)[C@H]4CC[C@]23C)cc1 | 1640 |
| Cc1ccc(C#C[C@H]2CC[C@H]3[C@@H]4CC[C@H]5C[C@H](O)CC[C@]5(C)[C@H]4CC[C@]23C)cc1 | 4100 |
| C#C[C@H](OC)[C@H]1CC[C@H]2[C@@H]3CC[C@H]4C[C@H](O)CC[C@]4(C)[C@H]3CC[C@]12C | 924 |
